According to ChEMBL document CHEMBL4354873, “Rationally Designed Small-Molecule Inhibitors Targeting an Unconventional Pocket on the TLR8 Protein-Protein Interface” (J Med Chem, 2020):
Active and inactive are the calls of the source. The calls are words filed in the database; no cut-off is given here.

Legend:
Type in all cases: cell-based
[1] = Cytotoxicity against HEK-Blue cells expressing human TLR8 assessed as reduction in cell viability up to 100 uM measured after 24 hrs by CCK8 assay
Outline: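 CCK-8 viability: compounds incubated 24 h at 37 °C with HEK-Blue TLR8 cells (4 × 10⁴ cells/well) or PBMCs (3 × 10⁶ cells/mL). CCK-8 was added at 1:10 for up to 2 h, then absorbance read at 450 nm. Values normalized to untreated cells as 100% survival.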

[2] = molecular target: Toll-like receptor 1/2 (Homo sapiens) (UniProt O60603+Q15399); experiment: Inhibition of human TLR1/2 expressed in HEK-Blue cells assessed as inhibition of Pam3CSK4-induced NF-kappaB activation at 20 uM measured after 24 hrs by quanti-blue based SEAP reporter gene assay
Outline: (§1)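 HEK-Blue SEAP format: 4 × 10⁴ cells/well in DMEM with ligand plus compound, 24 h at 37 °C. Supernatant mixed with QUANTI-Blue up to 1 h, then A620 read. Ligands: Pam3CSK4 100 ng/mL (TLR1/2), Pam2CSK4 100 ng/mL (TLR2/6), poly(I:C) 5 µg/mL (TLR3), LPS 20 ng/mL (TLR4), flagellin 50 ng/mL (TLR5), R848 1 µg/mL (TLR7), R848 2 µg/mL (TLR8), ODN2006 0.5 µM (TLR9). Mean ± s.d.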

[3] = molecular target: T1, Toll-like receptor 7 (Homo sapiens) (UniProt Q9NYK1); experiment: Inhibition of human TLR7 expressed in HEK-Blue cells assessed as inhibition of R848-induced NF-kappaB activation at 20 uM measured after 24 hrs by quanti-blue based SEAP reporter gene assay; outline: as §1
T1 sequence (whole entry): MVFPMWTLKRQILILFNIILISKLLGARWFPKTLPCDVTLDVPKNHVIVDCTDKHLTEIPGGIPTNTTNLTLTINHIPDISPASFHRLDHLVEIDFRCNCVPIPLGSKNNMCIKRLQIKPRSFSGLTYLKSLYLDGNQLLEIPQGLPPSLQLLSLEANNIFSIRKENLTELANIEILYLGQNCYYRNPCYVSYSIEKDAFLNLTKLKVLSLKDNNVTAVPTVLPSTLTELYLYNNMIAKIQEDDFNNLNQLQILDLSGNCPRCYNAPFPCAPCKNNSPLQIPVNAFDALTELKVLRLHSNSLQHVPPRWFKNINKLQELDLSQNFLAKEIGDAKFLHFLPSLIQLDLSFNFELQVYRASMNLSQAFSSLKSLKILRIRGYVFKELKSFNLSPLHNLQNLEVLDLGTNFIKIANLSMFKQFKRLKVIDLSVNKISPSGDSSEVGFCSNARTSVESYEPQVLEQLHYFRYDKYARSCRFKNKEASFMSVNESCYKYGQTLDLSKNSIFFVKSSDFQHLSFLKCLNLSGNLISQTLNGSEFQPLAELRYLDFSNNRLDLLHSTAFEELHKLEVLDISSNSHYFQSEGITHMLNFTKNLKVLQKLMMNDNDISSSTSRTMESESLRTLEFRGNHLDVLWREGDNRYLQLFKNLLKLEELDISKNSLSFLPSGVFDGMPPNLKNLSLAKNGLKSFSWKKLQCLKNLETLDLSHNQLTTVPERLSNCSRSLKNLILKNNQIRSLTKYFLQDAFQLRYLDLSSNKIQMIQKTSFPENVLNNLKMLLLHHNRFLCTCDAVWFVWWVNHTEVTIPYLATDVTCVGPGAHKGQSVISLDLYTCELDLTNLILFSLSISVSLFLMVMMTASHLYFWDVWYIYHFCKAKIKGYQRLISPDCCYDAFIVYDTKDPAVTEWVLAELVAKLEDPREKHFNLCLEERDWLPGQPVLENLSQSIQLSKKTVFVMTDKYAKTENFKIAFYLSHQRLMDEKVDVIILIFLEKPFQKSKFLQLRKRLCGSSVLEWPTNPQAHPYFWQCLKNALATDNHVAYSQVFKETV

[4] = molecular target: T2, Toll-like receptor 8 (Homo sapiens) (UniProt Q9NR97); experiment: Inhibition of TLR8 in human monocytes assessed as reduction in R848-induced phosphorylated IRAK4 expression measured after 2 hrs by Western blot analysis
T2 sequence (whole entry): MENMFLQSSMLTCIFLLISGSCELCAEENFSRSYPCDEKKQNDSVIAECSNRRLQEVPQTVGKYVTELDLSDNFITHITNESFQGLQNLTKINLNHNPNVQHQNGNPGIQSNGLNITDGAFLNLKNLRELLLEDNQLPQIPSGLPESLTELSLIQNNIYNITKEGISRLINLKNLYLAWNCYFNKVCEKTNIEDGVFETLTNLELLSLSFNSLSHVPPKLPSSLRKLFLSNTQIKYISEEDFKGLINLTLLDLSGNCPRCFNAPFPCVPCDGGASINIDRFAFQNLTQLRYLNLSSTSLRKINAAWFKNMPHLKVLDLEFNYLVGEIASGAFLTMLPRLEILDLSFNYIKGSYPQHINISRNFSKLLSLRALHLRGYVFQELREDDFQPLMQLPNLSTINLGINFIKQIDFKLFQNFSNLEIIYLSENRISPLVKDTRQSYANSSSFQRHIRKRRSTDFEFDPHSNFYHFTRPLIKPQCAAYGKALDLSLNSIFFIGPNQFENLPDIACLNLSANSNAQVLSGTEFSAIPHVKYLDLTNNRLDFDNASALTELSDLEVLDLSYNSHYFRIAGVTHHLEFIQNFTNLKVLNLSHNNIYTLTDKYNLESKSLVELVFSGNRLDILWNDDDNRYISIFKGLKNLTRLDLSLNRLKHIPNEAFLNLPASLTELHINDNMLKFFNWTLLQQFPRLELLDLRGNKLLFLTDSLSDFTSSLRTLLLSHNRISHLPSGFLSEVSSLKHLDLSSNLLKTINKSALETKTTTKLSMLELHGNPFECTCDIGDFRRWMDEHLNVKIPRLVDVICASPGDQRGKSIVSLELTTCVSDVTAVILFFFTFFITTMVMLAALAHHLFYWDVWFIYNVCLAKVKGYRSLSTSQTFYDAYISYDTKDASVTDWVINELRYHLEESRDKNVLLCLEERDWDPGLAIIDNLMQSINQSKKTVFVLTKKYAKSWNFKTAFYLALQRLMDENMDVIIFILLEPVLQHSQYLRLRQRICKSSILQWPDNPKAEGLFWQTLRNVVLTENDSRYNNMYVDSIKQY
Outline: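 Monocyte cell lines, 2 × 10⁶/well, differentiated with PMA 100 ng/mL for 24 h. After washes, cells in unsupplemented RPMI received R848 1 µg/mL with varying compound concentrations for 2 h. Nuclear/cytoplasmic fractions extracted and resolved on 10% SDS-PAGE. Blots probed for p65, TRAF3 and p-IRAK4 (1:1000); lamin A/C (nuclear) and β-actin (cytoplasmic) as loading controls.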

inhibition [2]: inactive
inhibition [3]: inactive
inhibition [4]: Dose-dependent effect
SMILES: CSc1nnc(CCCO)n1-c1cc(C)c(C)c(C)c1
Activity [1]: Non-Toxic
